This note sets out measurements from ChEMBL document CHEMBL1124093, “Peptide derivatives of primaquine as potential antimalarial agents” (J Med Chem, 1988).

Series [1] has as its system Mus musculus. Nature of the series: Antimalarial activity against Plasmodium berghei in mice (Mus musculus) at 640 mg/kg measured as number of toxic deaths occurring on days 2-5 after infection. Particulars: in vivo. Also on record: dose 640 mg/kg. Format: ADME, organism-based. The essentials:
(§1)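 Mice infected with blood-induced P. berghei, five animals per group, run by the Osdene et al. method. Doses are expressed as mg primaquine diphosphate/kg. The read-out is the number of deaths attributed to toxicity occurring on days 2-5 after infection.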

Series [2] has as its system Plasmodium cynomolgi. Nature of the series: Antimalarial activity against Plasmodium cynomolgi in Rhesus monkeys (Macaca mulatta) at 0.316 mg/kg; cured 0 of 2. The format is functional.
The subject of series [3] is Mus musculus. Kind of series: Antimalarial activity against Plasmodium berghei in mice (Mus musculus) at 320 mg/kg measured as number of toxic deaths occurring on days 2-5 after infection. Format: ADME, organism-based. More on the design: dose 320 mg/kg. As to conditions: in vivo. The essentials:
as §1

Series [4] relates to Plasmodium cynomolgi. Kind of series: Antimalarial activity against Plasmodium cynomolgi in Rhesus monkeys (Macaca mulatta) at 1 mg/kg; cured 1 of 2.
In series [5] the test system is Mus musculus. Nature of the series: Antimalarial activity against Plasmodium berghei in mice (Mus musculus) at 160 mg/kg measured as number of toxic deaths occurring on days 2-5 after infection. Format: ADME, organism-based. Also on record: dose 160 mg/kg. As to conditions: in vivo. The essentials:
as §1

In series [6] the test system is Mus musculus. Kind of series: Antimalarial activity against Plasmodium berghei in rodent at 80 mg/Kg measured as mean survival time over control (Delta MST). Format: functional.

Take `COc1cc(NC(C)CCCN)c2ncccc2c1` (stereo unspecified) [PRIMAQUINE]: the values for the Toxic deaths in series [1], in series [3] and in series [5] were 5, 5 and 2, respectively. Also, the Cures turned out to be 0 in series [2] and 1 in series [4]. For the same compound, the “Delta MST” value in series [6] is on record as 9.
